# Measured values from different studies.
# RET: Proto-oncogene tyrosine-protein kinase receptor Ret (RET, Homo sapiens, UniProt P07949)
# RET V804M: Proto-oncogene tyrosine-protein kinase receptor Ret (RET, Homo sapiens, UniProt P07949, V804M)
# RET M918T: Proto-oncogene tyrosine-protein kinase receptor Ret (RET, Homo sapiens, UniProt P07949, M918T)
SMILES,target,assay,conditions,quantity,result
O=c1[nH]c2ccccc2n1C1CCN(Cc2ccc(-c3[nH]c4cc5ncnc5cc4nc3-c3ccccc3)cc2)CC1,RET,cell-free assay,0.5 µM,remaining signal,96.7%
C#Cc1n[nH]c2c(-c3cn([C@@H](C)c4ccccc4)c(=O)[nH]c3=O)cc(F)cc12,RET V804M,"enzyme activity, inhibitor",0.1 µM,inhibition,2.3%
Cn1cncc1[C@](O)(COc1ccc(C#N)cc1-c1ccc(OC(F)(F)F)cc1)c1ccc(C#N)cc1,RET M918T,"cell-free assay, competition with immobilised ligand",1 µM,remaining binding,95%
Nc1ncc(-c2nc(N3CCOCC3)nc(N3CCOCC3)n2)c(C(F)F)n1,RET V804M,"binding, competition with immobilised ligand",10 µM,remaining binding,73%
Cc1nn(C)cc1-c1nc2c(N3CCN(Cc4ccc(Cl)cc4)CC3)c(Cl)cnc2[nH]1,RET V804M,"binding, competition with immobilised ligand",1 µM,remaining binding,22%
Cn1cc(-c2cc(F)cc(N3CCn4c(cc5c4CCCC5)C3=O)c2CO)cc(Nc2ccc(N3CCN(C4COC4)CC3)cn2)c1=O,RET,"enzyme activity, inhibitor",0.1 µM,inhibition,11%
O=C(Cn1cc(C=C2C(=O)NC(=O)NC2=O)c2ccccc21)Nc1ccccc1,RET,"enzyme activity, inhibitor, radiometric",10 µM,remaining activity,110%
C#Cc1n[nH]c2c(-c3cn(C(C)c4ccccn4)c(=O)[nH]c3=O)cc(F)cc12 (stereo not shown),RET,"enzyme activity, inhibitor",1 µM,inhibition,8.7%
O=C1NC(=O)N(c2ccccc2)C(=O)C1=CNc1ccc2[nH]c(=O)[nH]c2c1,RET,"enzyme activity, inhibitor, radiometric",10 µM,remaining activity,90.6%
N#CC1(c2ccccn2)CCN(Cc2cc(C(=O)O)c(=O)n3ccccc23)CC1,RET M918T,"cell-free assay, competition with immobilised ligand",1 µM,remaining binding,100%
